What was measured:
Ephrin type-B receptor 2 = Ephrin type-B receptor 2 (Homo sapiens, UniProt P29323); assay: Inhibition of EphB2 by [gamma33-P]ATP based assay
Outline: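 Radiometric [γ-33P]ATP kinase assay against Eph kinases, following a protocol similar to the Mg-acetate/MgATP filter-binding method.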

[1] = biological target: Dual specificity tyrosine-phosphorylation-regulated kinase 1A (Homo sapiens) (UniProt Q13627); assay: Inhibition of DYRK1A assessed as remaining enzyme activity at 1 uM relative to DMSO
[2] = biological target: Ribosomal protein S6 kinase alpha-5 (Homo sapiens) (UniProt O75582); assay: Inhibition of MSK1 assessed as remaining enzyme activity at 1 uM relative to DMSO
Sequence of Ribosomal protein S6 kinase alpha-5 (Homo sapiens) (O75582 whole entry, looked up): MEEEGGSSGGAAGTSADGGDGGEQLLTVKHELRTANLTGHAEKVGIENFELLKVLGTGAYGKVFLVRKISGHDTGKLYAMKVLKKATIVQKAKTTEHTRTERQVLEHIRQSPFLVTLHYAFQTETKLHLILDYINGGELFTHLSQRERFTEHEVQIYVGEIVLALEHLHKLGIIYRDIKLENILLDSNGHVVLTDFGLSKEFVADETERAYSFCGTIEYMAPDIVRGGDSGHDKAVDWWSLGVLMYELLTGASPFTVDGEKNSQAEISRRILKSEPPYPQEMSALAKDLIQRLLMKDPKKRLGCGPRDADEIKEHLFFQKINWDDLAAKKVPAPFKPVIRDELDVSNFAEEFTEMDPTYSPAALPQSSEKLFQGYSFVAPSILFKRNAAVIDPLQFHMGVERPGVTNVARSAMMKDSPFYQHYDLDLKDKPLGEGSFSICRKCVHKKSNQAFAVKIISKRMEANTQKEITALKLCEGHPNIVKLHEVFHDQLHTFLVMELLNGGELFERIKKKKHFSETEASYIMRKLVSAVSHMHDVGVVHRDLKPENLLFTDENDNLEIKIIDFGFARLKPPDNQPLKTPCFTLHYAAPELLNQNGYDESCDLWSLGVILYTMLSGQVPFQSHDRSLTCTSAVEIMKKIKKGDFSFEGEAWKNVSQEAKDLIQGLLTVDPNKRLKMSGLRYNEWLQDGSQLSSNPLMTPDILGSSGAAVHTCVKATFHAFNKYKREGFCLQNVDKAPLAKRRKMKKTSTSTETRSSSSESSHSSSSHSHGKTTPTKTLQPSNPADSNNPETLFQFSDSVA
Outline: (§1)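 Radiometric kinase assay run robotically at room temperature for 30 min, linear in time and enzyme. Conditions: 10 mM magnesium acetate, [γ-33P]ATP (800 cpm/pmol) at 5, 20 or 50 μM per kinase, at or below its ATP Km. Started with MgATP and stopped with orthophosphoric acid, then spotted on P81 filters. Reported as mean % activity of duplicates versus DMSO controls.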

Ephrin type-B receptor 4 [3] = biological target: T1, Ephrin type-B receptor 4 (Homo sapiens, UniProt P54760); assay: Inhibition of EphB4 by [gamma33-P]ATP based assay
T1 sequence (P54760 whole entry): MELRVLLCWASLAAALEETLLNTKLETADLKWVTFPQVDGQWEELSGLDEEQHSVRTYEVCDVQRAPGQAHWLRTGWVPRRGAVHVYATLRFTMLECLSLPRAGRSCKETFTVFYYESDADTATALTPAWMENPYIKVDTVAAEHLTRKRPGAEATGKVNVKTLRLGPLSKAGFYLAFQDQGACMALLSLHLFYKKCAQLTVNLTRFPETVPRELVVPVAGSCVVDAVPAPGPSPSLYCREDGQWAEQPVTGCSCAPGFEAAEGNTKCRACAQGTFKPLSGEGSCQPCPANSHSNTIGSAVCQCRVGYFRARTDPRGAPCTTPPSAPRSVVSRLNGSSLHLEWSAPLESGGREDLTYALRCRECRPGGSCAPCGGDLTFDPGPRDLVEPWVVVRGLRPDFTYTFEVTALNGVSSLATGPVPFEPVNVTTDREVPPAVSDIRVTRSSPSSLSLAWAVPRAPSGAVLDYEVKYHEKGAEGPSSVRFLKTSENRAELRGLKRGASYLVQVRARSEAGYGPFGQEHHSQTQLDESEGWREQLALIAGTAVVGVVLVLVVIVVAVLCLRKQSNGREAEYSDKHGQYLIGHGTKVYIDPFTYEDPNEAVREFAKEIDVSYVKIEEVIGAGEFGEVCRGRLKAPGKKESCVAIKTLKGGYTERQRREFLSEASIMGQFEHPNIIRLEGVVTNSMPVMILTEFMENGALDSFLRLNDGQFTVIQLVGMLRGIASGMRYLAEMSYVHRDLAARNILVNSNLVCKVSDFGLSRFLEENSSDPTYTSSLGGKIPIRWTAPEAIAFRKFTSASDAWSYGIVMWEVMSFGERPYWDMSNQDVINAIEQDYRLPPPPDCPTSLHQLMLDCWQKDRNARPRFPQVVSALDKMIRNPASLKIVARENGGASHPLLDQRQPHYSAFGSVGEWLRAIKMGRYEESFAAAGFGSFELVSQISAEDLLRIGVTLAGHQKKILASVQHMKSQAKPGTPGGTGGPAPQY

[4] = biological target: Mitogen-activated protein kinase 8 (Homo sapiens) (UniProt P45983); assay: Inhibition of JNK1 assessed as remaining enzyme activity at 1 uM relative to DMSO; outline: as §1
Sequence of Mitogen-activated protein kinase 8 (Homo sapiens) (P45983 whole entry): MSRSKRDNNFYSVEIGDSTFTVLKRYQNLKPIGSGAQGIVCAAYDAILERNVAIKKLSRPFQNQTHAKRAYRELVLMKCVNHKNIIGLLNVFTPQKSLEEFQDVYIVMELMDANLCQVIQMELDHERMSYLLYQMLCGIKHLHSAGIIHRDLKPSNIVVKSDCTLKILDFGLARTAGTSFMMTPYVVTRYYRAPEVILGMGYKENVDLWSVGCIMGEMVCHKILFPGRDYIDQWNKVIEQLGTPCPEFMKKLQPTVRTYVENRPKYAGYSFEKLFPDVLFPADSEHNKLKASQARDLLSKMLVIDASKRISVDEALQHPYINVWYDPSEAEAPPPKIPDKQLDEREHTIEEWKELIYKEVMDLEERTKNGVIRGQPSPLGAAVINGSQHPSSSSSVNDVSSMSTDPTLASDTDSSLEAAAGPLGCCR

[5] = biological target: Mitogen-activated protein kinase 13 (Homo sapiens) (UniProt O15264); assay: Inhibition of p38delta assessed as remaining enzyme activity at 1 uM relative to DMSO
[6] = biological target: Tyrosine-protein kinase Lck (Homo sapiens) (UniProt P06239); assay: Inhibition of Lck assessed as remaining enzyme activity at 1 uM relative to DMSO
Sequence of Tyrosine-protein kinase Lck (Homo sapiens) (P06239 2-509 limits assumed): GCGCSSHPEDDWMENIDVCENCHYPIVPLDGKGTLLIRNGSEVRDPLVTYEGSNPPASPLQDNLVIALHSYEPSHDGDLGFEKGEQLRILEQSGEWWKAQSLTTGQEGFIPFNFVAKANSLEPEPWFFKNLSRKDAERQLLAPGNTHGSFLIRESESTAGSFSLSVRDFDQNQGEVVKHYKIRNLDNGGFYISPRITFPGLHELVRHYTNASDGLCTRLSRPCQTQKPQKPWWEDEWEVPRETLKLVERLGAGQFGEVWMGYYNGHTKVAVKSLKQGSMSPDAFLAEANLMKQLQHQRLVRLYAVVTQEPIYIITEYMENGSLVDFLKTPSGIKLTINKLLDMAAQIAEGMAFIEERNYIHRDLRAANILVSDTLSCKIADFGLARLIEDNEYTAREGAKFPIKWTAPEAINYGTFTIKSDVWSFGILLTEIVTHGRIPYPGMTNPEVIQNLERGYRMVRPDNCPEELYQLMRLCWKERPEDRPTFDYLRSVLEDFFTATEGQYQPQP
Outline: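 Radiometric kinase assay run robotically at room temperature for 30 min. Contained 10 mM magnesium acetate and [γ-33P]ATP (800 cpm/pmol) at 5, 20 or 50 μM, chosen per kinase to be at or below its ATP Km. Reactions were started with MgATP, stopped with orthophosphoric acid and spotted onto P81 filters. Result is mean % activity of duplicates at one inhibitor concentration versus DMSO control.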

[7] = biological target: LIM domain kinase 1 (Homo sapiens) (UniProt P53667); assay: Binding affinity to LIMK1 assessed as percentage of kinase remaining bound to the bead at 1 uM by T7 phage display based binding assay
Outline: (§2)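 Competition binding assay run by a contract lab. Each kinase was expressed as a fusion to T7 phage, full-length for small kinases and catalytic domain for large ones. Phage were mixed with an immobilized known kinase inhibitor on streptavidin magnetic beads and with test compound at a single 1 μM. Kinase/phage still bound to the beads was quantified by qPCR and expressed as % of DMSO control.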

[8] = biological target: Cyclin-G-associated kinase (Homo sapiens) (UniProt O14976); assay: Binding affinity to GAK assessed as percentage of kinase remaining bound to the bead at 1 uM by T7 phage display based binding assay; outline: as §2
[9] = biological target: Serine/threonine-protein kinase Chk1 (Homo sapiens) (UniProt O14757); assay: Inhibition of CHK1 assessed as remaining enzyme activity at 1 uM relative to DMSO; outline: as §1
Sequence of Serine/threonine-protein kinase Chk1 (Homo sapiens) (O14757 whole entry): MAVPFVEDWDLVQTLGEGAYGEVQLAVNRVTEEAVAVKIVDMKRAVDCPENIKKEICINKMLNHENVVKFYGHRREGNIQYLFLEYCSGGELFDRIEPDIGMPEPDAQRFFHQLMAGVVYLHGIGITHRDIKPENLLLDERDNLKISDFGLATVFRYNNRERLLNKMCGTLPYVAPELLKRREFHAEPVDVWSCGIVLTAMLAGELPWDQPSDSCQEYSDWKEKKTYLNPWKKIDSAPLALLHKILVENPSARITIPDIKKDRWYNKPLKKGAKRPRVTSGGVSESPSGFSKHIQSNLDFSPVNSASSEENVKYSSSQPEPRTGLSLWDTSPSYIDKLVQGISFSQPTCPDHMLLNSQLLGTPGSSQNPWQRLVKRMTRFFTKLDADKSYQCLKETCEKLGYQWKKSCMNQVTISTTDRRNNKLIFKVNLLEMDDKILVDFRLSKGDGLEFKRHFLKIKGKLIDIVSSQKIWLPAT

Ephrin type-B receptor 4 [10] = biological target: T1, Ephrin type-B receptor 4; assay: Inhibition of EphB4 assessed as blockade of synthetic substrate phosphorylation by FRET assay
[11] = biological target: Tyrosine-protein kinase Srms (Homo sapiens) (UniProt Q9H3Y6); assay: Binding affinity to SRMS assessed as percentage of kinase remaining bound to the bead at 1 uM by T7 phage display based binding assay; outline: as §2
Sequence of Tyrosine-protein kinase Srms (Homo sapiens) (Q9H3Y6 whole entry): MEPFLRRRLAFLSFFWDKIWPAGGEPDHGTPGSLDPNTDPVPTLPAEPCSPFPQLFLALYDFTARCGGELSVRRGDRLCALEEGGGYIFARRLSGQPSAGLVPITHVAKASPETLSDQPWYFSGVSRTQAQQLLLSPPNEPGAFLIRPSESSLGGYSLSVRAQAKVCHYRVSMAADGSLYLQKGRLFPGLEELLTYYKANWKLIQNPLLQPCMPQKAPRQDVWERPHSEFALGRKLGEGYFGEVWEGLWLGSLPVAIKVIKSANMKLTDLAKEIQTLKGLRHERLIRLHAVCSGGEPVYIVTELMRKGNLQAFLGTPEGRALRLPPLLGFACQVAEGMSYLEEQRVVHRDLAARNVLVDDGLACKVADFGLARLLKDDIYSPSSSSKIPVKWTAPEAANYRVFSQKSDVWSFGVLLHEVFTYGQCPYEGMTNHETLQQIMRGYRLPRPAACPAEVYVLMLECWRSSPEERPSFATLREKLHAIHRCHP

[12] = biological target: MAP kinase-activated protein kinase 5 (Homo sapiens) (UniProt Q8IW41); assay: Inhibition of PRAK assessed as remaining enzyme activity at 3 uM relative to DMSO
Sequence of MAP kinase-activated protein kinase 5 (Homo sapiens) (Q8IW41 whole entry): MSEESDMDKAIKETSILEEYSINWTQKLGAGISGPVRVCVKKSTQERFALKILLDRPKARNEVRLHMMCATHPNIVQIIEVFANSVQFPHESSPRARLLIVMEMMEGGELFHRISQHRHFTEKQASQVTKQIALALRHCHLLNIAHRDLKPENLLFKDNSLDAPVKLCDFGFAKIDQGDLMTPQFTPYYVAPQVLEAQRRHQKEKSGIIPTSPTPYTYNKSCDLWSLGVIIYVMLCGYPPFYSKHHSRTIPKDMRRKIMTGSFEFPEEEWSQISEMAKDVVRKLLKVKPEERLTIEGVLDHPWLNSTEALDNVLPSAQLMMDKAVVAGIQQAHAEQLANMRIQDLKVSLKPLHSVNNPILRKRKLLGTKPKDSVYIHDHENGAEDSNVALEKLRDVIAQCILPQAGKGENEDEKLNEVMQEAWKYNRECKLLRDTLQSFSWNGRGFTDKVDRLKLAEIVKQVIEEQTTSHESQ

[13] = biological target: Tyrosine-protein kinase CSK (Homo sapiens) (UniProt P41240); assay: Inhibition of CSK assessed as remaining enzyme activity at 3 uM relative to DMSO
Outline: (§3)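 Dundee kinase panel, radiometric: [γ-33P]ATP (800 cpm/pmol) at 5, 20 or 50 μM, at or below each kinase's ATP Km; 10 mM magnesium acetate; robotic, room temperature, 30 min. Reactions started with MgATP, stopped with orthophosphoric acid, spotted onto P81 filters. Inhibitor tested at a single concentration; mean % activity of duplicates relative to DMSO control.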

[14] = biological target: Eukaryotic elongation factor 2 kinase (Homo sapiens) (UniProt O00418); assay: Inhibition of EF2K assessed as remaining enzyme activity at 3 uM relative to DMSO; outline: as §3
[15] = biological target: Protein kinase C alpha type (Homo sapiens) (UniProt P17252); assay: Inhibition of PKCalpha assessed as remaining enzyme activity at 3 uM relative to DMSO
[16] = biological target: Dual specificity tyrosine-phosphorylation-regulated kinase 1A (Homo sapiens) (UniProt Q13627); assay: Inhibition of DYRK1A assessed as remaining enzyme activity at 3 uM relative to DMSO
[17] = biological target: Serine/threonine-protein kinase Chk2 (Homo sapiens) (UniProt O96017); assay: Inhibition of CHK2 assessed as remaining enzyme activity at 3 uM relative to DMSO; outline: as §3

Sequence of Ephrin type-B receptor 2 (P29323 whole entry): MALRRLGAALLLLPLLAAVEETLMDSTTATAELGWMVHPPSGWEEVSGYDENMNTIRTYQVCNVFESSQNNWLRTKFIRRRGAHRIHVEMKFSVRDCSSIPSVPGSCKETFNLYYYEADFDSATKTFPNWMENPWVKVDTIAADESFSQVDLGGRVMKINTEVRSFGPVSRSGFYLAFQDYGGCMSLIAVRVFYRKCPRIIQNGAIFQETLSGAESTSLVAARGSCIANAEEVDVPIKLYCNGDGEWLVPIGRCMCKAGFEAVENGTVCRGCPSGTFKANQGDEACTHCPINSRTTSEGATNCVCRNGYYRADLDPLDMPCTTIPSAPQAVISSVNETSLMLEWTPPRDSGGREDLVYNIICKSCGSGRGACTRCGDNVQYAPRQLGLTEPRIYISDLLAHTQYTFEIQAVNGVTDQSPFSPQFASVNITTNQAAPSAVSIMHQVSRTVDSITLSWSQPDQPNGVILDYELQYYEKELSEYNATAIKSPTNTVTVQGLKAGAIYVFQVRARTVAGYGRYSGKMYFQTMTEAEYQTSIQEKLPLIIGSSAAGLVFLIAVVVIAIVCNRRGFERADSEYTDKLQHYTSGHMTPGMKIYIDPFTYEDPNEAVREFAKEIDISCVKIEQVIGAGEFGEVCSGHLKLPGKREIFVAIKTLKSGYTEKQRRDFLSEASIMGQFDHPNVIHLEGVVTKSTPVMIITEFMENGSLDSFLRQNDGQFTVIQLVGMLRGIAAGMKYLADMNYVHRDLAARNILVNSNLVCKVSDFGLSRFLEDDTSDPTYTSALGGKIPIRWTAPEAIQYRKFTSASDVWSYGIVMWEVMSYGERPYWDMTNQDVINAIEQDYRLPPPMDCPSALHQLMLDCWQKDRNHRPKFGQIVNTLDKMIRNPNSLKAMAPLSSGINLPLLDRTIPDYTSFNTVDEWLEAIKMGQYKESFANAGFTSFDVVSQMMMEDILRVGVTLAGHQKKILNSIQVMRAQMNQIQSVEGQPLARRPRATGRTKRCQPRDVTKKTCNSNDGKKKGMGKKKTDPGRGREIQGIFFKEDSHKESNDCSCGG

| IC50 (Ephrin type-B receptor 2) [nM] | Activity [1] [%] | Activity [2] [%] | IC50 (Ephrin type-B receptor 4 [3]) [nM] | Activity [4] [%] | Activity [5] [%] | Activity [6] [%] | Activity [7] [%] | Activity [8] [%] | Activity [9] [%] | IC50 (Ephrin type-B receptor 4 [10]) [nM] | Activity [11] [%] | Activity [12] [%] | Activity [13] [%] | Activity [14] [%] | Activity [15] [%] | Activity [16] [%] | Activity [17] [%] | Compound |
| --- | --- | --- | --- | --- | --- | --- | --- | --- | --- | --- | --- | --- | --- | --- | --- | --- | --- | --- |
| 1.2 | 99 | 95 | 1.6 | 96 | 86 | 0 | 83 | 49 | 95 | 5 | 18 |  |  |  |  |  |  | COc1ccccc1-n1c(-c2cc(O)ccc2C)cn2c3c(=O)[nH]c(=O)n(C)c3nc12 |
|  |  |  | 47 |  |  |  |  |  |  | 180 |  | 87 | 72 | 93 | 97 | 99 | 99 | COc1ccccc1-n1c(-c2ccccc2C)cn2c3c(=O)[nH]c(=O)n(C)c3nc12 |
